Reference: publication PMC9399017 (European Journal of Drug Metabolism and Pharmacokinetics, 2022)
Values joined by “and” are separate entries in the source; they are usually repeats but may differ in a detail not shown here. Identical values can stand only once.

Columns and labels:
CYP3A = conditions: humans; cited from earlier work
[1] = system: major CYP isoenzymes, including CYP3A4; conditions: in vitro; cited from earlier work
[2] = Population pharmacokinetic; format: in vivo, human (patients with advanced cancers); conditions: for Duration of constant (zero-order) release into depot, D1, capsule, Estimate (% RSE): hard gelatin capsule
Outline: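 Patients took immediate-release capsules or film-coated tablets orally. Sampling was intensive in cycle 1 and sparse for up to 5 cycles. Lithium-heparin blood was processed to plasma within about 30 min, protein-precipitated, and measured by validated LC-MS/MS (2.00‒500 ng/mL; LLOQ 2.00 ng/mL). FOCE-I mixed-effects fits tested 1–3-compartment models with fixed allometric weight exponents and per-cycle interoccasion variability. Percentiles came from bootstrap.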

[3] = between-subject variability, NONMEM estimate
[4] = between-subject variability, bootstrap
[5] = final PopPK model, NONMEM estimate

SMILES: C[C@]12CC[C@@H]3c4ccc(O)cc4C[C@@H](CCCCCCCCC[S+]([O-])CCCC(F)(F)C(F)(F)F)[C@H]3[C@@H]1CC[C@@H]2O (stereo partly drawn) [Fulvestrant, fulvestrant]
- Change in exposure to a CYP3A substrate (midazolam) (CYP3A): nor did it change the exposure
- Inhibition of major CYP isoenzymes [1]: did not significantly inhibit

SMILES: CNC(=O)c1cccc2cc(Oc3ccnc4cc(OCC5(N)CC5)c(OC)cc34)ccc12 [lucitanib]
- Dose proportionality (post hoc ETA versus dose) ([2]; 5 to 30 mg lucitanib, visual inspection): consistent with dose proportionality
- Effect of co-administration of fulvestrant on lucitanib pharmacokinetics ([2]; 17 of 403 patients with concomitant fulvestrant): no effect
- Residual error (proportional), Estimate (% RSE) ([2]; NONMEM estimate): 33.6% (2.30%)
- CL/F BSV (log-proportional), Estimate (% RSE) [2, 3]: 47.8% (5.69%)
- D1 BSV (log-proportional), Estimate (% RSE) [2, 3]: 60.1% (18.6%)
- Vc/F BSV (log-proportional), Estimate (% RSE) [2, 3]: 58.6% (6.97%)
- Vp/F BSV (log-proportional), Estimate (% RSE) [2, 3]: 76.7% (9.10%)
- CL/F BSV (log-proportional), Bootstrap median (2.5th, 97.5th percentile) [2, 4]: 47.5% (42.8%, 53.2%)
- D1 BSV (log-proportional), Bootstrap median (2.5th, 97.5th percentile) [2, 4]: 58.7% (41.3%, 75.8%)
- Vc/F BSV (log-proportional), Bootstrap median (2.5th, 97.5th percentile) [2, 4]: 58.9% (51.3%, 67.5%)
- Vp/F BSV (log-proportional), Bootstrap median (2.5th, 97.5th percentile) [2, 4]: 75.2% (60.0%, 88.8%)
- Residual error (proportional), Bootstrap median (2.5th, 97.5th percentile) ([2]; bootstrap): 33.5% (32.0%, 34.8%)
- Duration of constant release into depot for capsule, D1, Bootstrap median (2.5th, 97.5th percentile) ([2]; capsule, nonparametric bootstrap): 0.812 (0.629, 0.956) h
- Effect of concomitant proton pump inhibitors on lucitanib absorption ([2]; concomitant PPI): no clinically significant effect
- Ratio of F with concomitant PPI/without PPI, 95% CI ([2]; concomitant proton pump inhibitor, n = 152, not significant): 0.83–1.08
- Reduction in F with concomitant PPI (estimated effect size) ([2]; concomitant proton pump inhibitor, not clinically significant): 6.5%
- CL/F and Vc/F correlation, Estimate (% RSE) ([2]; correlation of random effects, NONMEM estimate): 0.596 (6.30%)
- CL/F and Vc/F correlation, Bootstrap median (2.5th, 97.5th percentile) ([2]; correlation of random effects, bootstrap): 0.595 (0.469, 0.721)
- Duration of zero-order release, D1, tablet ([2]; film-coated tablet, final PopPK model): 0.243 h
- Apparent central volume, Vc/F, Estimate (% RSE) [2, 5]: 63.8 (5.08%) L/70 kg
- Apparent distribution clearance, Q/F, Estimate (% RSE) [2, 5]: 6.23 (8.41%) L/h/70 kg
- Apparent peripheral volume, Vp/F, Estimate (% RSE) [2, 5]: 69.1 (6.81%) L/70 kg
- Effect of formulation on D1 (tablet to capsule ratio), Estimate (% RSE) [2, 5]: 0.299 (19.4%)
- First-order absorption rate constant, Ka, Estimate (% RSE) [2, 5]: 4.86 1/h and 4.86 (12.6%) 1/h
- Apparent clearance, CL/F, Estimate (% RSE) ([2]; final PopPK model, NONMEM estimate, oral 5-30 mg QD, 403 patients): 1.90 (2.75%) L/h/70 kg
- Duration of constant (zero-order) release into depot, D1, capsule, Estimate (% RSE) ([2]; final PopPK model): 0.814 (22.2%) h
- Duration of constant (zero-order) release into depot, D1, capsule, Estimate (% RSE) ([2]; final PopPK model, listed as Lucitanib): 0.814 h
- half-life ([2]; human, plasma, oral): 8.58 min
- Apparent central volume, Vc/F, Bootstrap median (2.5th, 97.5th percentile) ([2]; nonparametric bootstrap): 63.4 (57.3, 70.6) L/70 kg
- Apparent distribution clearance, Q/F, Bootstrap median (2.5th, 97.5th percentile) ([2]; nonparametric bootstrap): 6.30 (5.29, 7.72) L/h/70 kg
- Apparent peripheral volume, Vp/F, Bootstrap median (2.5th, 97.5th percentile) ([2]; nonparametric bootstrap): 68.9 (61.0, 79.1) L/70 kg
- Effect of formulation on D1 (tablet to capsule ratio), Bootstrap median (2.5th, 97.5th percentile) ([2]; nonparametric bootstrap): 0.343 (0.178, 0.630)
- First-order absorption rate constant, Ka, Bootstrap median (2.5th, 97.5th percentile) ([2]; nonparametric bootstrap): 4.77 (2.94, 8.21) 1/h
- Apparent clearance, CL/F, Bootstrap median (2.5th, 97.5th percentile) ([2]; nonparametric bootstrap, 1000 replicates): 1.90 (1.80, 2.00) L/h/70 kg
- Variance in Vc/F explained by body weight ([2]; present dataset): 11%
- D1 values, both immediate-release formulations ([2]; tablet and capsule): < 1 h
- D1 shorter for tablets versus capsules ([2]; tablet vs capsule): 70%
